Results from different studies.
Lines come from different studies, so protocols differ.
Target: Dual specificity protein kinase CLK4 (CLK4, Homo sapiens, UniProt Q9HAZ1)

Structure (SMILES)	read-out	action	method	tested at	quantity	result
CC(C)(C)c1nc2c(s1)c1nc(N)ncc1c1ccc(NS(=O)(=O)c3c(F)cccc3F)c(F)c12	enzyme activity	inhibitor	radiometric	1 µM	remaining activity	81%
Cn1cncc1C1=CN(c2ncnc3[nH]cnc23)CCS1	enzyme activity	inhibitor	radiometric	50 nM	inhibition	27.1%
CCCOc1ccc([C@@H]2[C@@H](C(=O)O)[C@H](c3ccc4c(c3)OCO4)CN2CC(=O)Nc2c(CC)cccc2CC)cc1	cell-free assay		competition with immobilised ligand	1 µM	remaining binding	89%
O=C(Nc1cnn(-c2csc(C(=O)NC3COC3)c2)c1)Nc1c(F)cccc1Cl	enzyme activity	inhibitor		5 µM	remaining activity	93.2%
Cc1cnc(NC2CCOCC2)nc1-n1cnc(C(=O)NC(CN)c2cc(F)cc(Cl)c2)c1 (centres unmarked)	enzyme activity	inhibitor	radiometric	1 µM	remaining activity	63%
COc1cc(-c2cc(-c3ccc(N4CCNCC4)cc3)cnc2C)cc(OC)c1OC	enzyme activity	inhibitor		0.1 µM	inhibition	1%
O=C(NC[C@@H]1[C@H]2CN(C(=O)OCc3cc(C(F)(F)F)cc(C(F)(F)F)c3)C[C@@H]12)c1ccc2[nH]nnc2c1	cell-free assay		competition with immobilised ligand	1 µM	remaining binding	98%
CN(CCCC(F)(F)F)c1nccc(-c2cnn3ncccc23)n1	binding			1 µM	remaining binding	25%
Cc1cc(NC(=O)c2cccc3cc(-c4cccc5[nH]nc(N)c45)ccc23)ccc1F	enzyme activity	inhibitor		0.1 µM	activity vs control	90%
N#CCCc1ccc2c(c1)-c1[nH]c3ccc([N+](=O)[O-])cc3c1CC(=O)N2	cell-free assay			0.5 µM	remaining signal	77.1%
O=C(CSc1nc2nccnc2c(=O)n1CCc1ccccc1)Nc1nccs1	enzyme activity	inhibitor		10 µM	inhibition	5%
CCOCCn1cc(C(=O)Nc2ccc(-n3nc(-c4cccnc4)cc3C(F)(F)F)cn2)ccc1=O	cell-free assay		competition with immobilised ligand	1 µM	remaining binding	100%
Cn1cnc(Br)c1C1=CN(c2ncnc3[nH]cnc23)CCS1	enzyme activity	inhibitor	radiometric	50 nM	inhibition	24%
CCCCN(CCCC)C(=O)CN1C[C@@H](c2cc(OC)c3c(c2)OCO3)[C@H](C(=O)O)[C@H]1CC(C)(C)CCC	cell-free assay		competition with immobilised ligand	1 µM	remaining binding	72.4%
Oc1cccc(-c2nc(N3CCOCC3)c3oc4ncccc4c3n2)c1	cell-free assay			0.5 µM	remaining signal	81.5%
CC(=O)Nc1c(C(C)=O)c(=O)n(C)c2nc(-c3ccc(Cl)cc3Cl)c(-c3ccc(Cl)cc3)cc12	cell-free assay		competition with immobilised ligand	1 µM	remaining binding	100%
CCN1/C(=C/C(C)=O)Sc2ccc(OC)cc21	cell-free assay			0.5 µM	remaining signal	18.5%
CC(C)(O)[C@H]1CC[C@H](Nc2ccc3ncc(-c4cccc(C(F)(F)F)c4)n3n2)CC1	enzyme activity	inhibitor		1 µM	remaining activity	21.3%
NS(=O)(=O)c1cc(NC(=O)Cc2ccccc2)ccc1Oc1cccc(Cl)c1	cell-free assay		competition with immobilised ligand	1 µM	remaining binding	83%
Cc1ccc(NC(=O)c2ccc(CN3CCN(C)CC3)cc2)cc1Nc1nc(-c2cccnc2)cs1	cell-free assay			0.5 µM	remaining signal	93.3%
